The source made the active and inactive calls. The calls are words filed in the database; no cut-off is given here.
Columns and labels:
[1] = tested on: Trypanosoma cruzi; test: (§1) Antitrypanosomal activity against Trypanosoma cruzi MHOM/Pe/2011/Arequipa DTU 5 trypamastigotes infected in Balb/c mouse assessed as reduction in parasitaemia level at 100 mg/kg, po once daily for 5 consecutive days starting from day 10 post infection measured up to day 50 post infection by Neubauer chamber method; format: functional, organism-based
[2] = tested on: Trypanosoma cruzi; test: Antitrypanosomal activity against Trypanosoma cruzi MHOM/Pe/2011/Arequipa DTU 5 trypamastigotes infected in Balb/c mouse assessed as parasitaemia reactivation at 100 mg/kg, po pretreated once daily for 5 consecutive days starting from day 75 post infection followed by cyclophosphamide-induced immunosuppression on day 100 post infection every 4 days for a maximum of 3 doses measured up to 1 week post immunosuppression by Neubauer chamber method; format: functional
[3] = tested on: Trypanosoma cruzi; test: (§2) Antitrypanosomal activity against Trypanosoma cruzi MHOM/Pe/2011/Arequipa DTU 5 trypamastigotes infected in Balb/c mouse assessed as reduction in parasitaemia reactivation in bone marrow tissue at 100 mg/kg, po pretreated once daily for 5 consecutive days starting from day 75 post infection followed by cyclophosphamide-induced immunosuppression on day 100 post infection every 4 days for a maximum of 3 doses measured on day 127 post infection by PCR method; format: functional; design: scale not given: the % may be the effect or the level left
Outline: (§3)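 Necropsy on day 127 pi after oral treatment and cyclophosphamide immunosuppression. Tissue DNA was amplified by PCR targeting the ~300 bp T. cruzi SOD gene, 200 nM each primer, 30 cycles with 55.5 °C annealing. Products run on 2 % agarose; positive organs counted out of six mice.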

[4] = tested on: Mus musculus; test: (§4) Nephrotoxicity in Balb/c mouse infected with Trypanosoma cruzi MHOM/Pe/2011/Arequipa DTU 5 trypamastigotes assessed as change in urea level in serum at 100 mg/kg, po once daily for 5 consecutive days starting from day 75 post infection measured on day 127 post infection by biochemical analysis relative to control; format: toxicity, organism-based; settings: in vivo
[5] = tested on: Mus musculus; test: as §4, with “Hepatotoxicity” for “Nephrotoxicity”, “alkaline phosphatase” for “urea”, “level” for “level in serum”, “[…],” for “100 mg/kg,”, “81” for “127”; format: toxicity, organism-based; settings: in vivo
Outline: (§5)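 Serum clinical chemistry in Arequipa-infected female BALB/c mice. Oral 20 mg·kg-1 per day for 5 days, started day 10 or day 75 pi. Samples taken at day 16 pi or day 81 pi, and on necropsy day. Markers: CK-MB and LDH (U/L), AST, ALT and alkaline phosphatase (U/L), total bilirubin. Results scored relative to infected untreated controls; uninfected reference n = 15.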

[6] = tested on: Mus musculus; test: as §4, with “Hepatotoxicity” for “Nephrotoxicity”, “ratio of serum […] to GPT” for “urea”, “level” for “level in serum”, “10” for “75”; format: toxicity, organism-based; settings: in vivo
[7] = tested on: Mus musculus; test: as §4, with “Hepatotoxicity” for “Nephrotoxicity”, “decrease” for “change”, “alkaline phosphatase” for “urea”, “level” for “level in serum”, “[…],” for “100 mg/kg,”, “81” for “127”; format: toxicity, organism-based; design: scale not given: the % may be the effect or the level left; settings: in vivo; outline: as §5
[8] = tested on: Mus musculus; test: as §4, with “increase” for “change”, “uric acid” for “urea”, “10” for “75”; format: toxicity, organism-based; settings: in vivo
[9] = tested on: Mus musculus; test: as §4, with “increase” for “change”, “81” for “127”; format: toxicity, organism-based; settings: in vivo
[10] = tested on: Mus musculus; test: as §4, with “Cardiotoxicity” for “Nephrotoxicity”, “serum LDH” for “urea”, “level” for “level in serum”, “20” for “100”, “10” for “75”, “16” for “127”; format: toxicity, organism-based; settings: in vivo; outline: as §5
[11] = tested on: Trypanosoma cruzi; test: Antitrypanosomal activity against Trypanosoma cruzi MHOM/Pe/2011/Arequipa DTU 5 trypamastigotes infected in Balb/c mouse assessed as reduction in parasitaemia reactivation at 20 mg/kg, po pretreated once daily for 5 consecutive days starting from day 10 post infection followed by cyclophosphamide-induced immunosuppression on day 100 post infection every 4 days for a maximum of 3 doses measured up to 1 week post immunosuppression by Neubauer chamber method; format: functional; design: scale not given: the % may be the effect or the level left
Outline: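 Female BALB/c mice (8-10 weeks, 20-25 g), groups of six, infected i.p. with 5 x 10^5 bloodstream trypomastigotes in 0.2 mL PBS; oral dosing 20 mg·kg-1 per day for 5 days in 5% DMSO/0.5% HPMC vehicle. After day 100 pi, cyclophosphamide 200 mg·kg-1 i.p. every 4 days, up to three doses. Within 1 week after the last dose, fresh-blood bloodstream trypomastigotes counted in a Neubauer chamber. Reactivation expressed relative to untreated infected controls.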

[12] = tested on: Trypanosoma cruzi; test: as §2, with “in lung” for “in bone marrow”, “at 20” for “at 100”, “day 10” for “day 75”; format: functional; design: scale not given: the % may be the effect or the level left; outline: as §3
[13] = tested on: Mus musculus; test: as §4, with “Cardiotoxicity” for “Nephrotoxicity”, “ratio of creatine kinase” for “urea level”, “muscle to brain” for “serum”, “20” for “100”, “10” for “75”; format: toxicity, organism-based; settings: in vivo; outline: as §5
[14] = tested on: Mus musculus; test: as §4, with “decrease” for “change”, “uric acid” for “urea”, “20” for “100”; format: toxicity, organism-based; design: scale not given: the % may be the effect or the level left; settings: in vivo
[15] = tested on: Trypanosoma cruzi; test: as §1, with “20” for “100”, “on” for “up to”, “47” for “50”; format: functional, organism-based
Outline: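 Six female BALB/c mice per group, infected i.p. with 5 x 10^5 Arequipa bloodstream trypomastigotes in PBS. Oral dosing once daily for 5 days from day 10 pi, 20 mg·kg-1 per day in aqueous 5 % DMSO/0.5 % HPMC, vehicle to controls. Blood trypomastigotes counted in a Neubauer chamber (parasites·mL-1); means ± SD.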

[16] = tested on: Mus musculus; test: as §4, with “Hepatotoxicity” for “Nephrotoxicity”, “increase” for “change”, “ratio of serum AST to GOT” for “urea”, “level” for “level in serum”, “20” for “100”; format: toxicity, organism-based; settings: in vivo
[17] = tested on: Mus musculus; test: as §4, with “decrease” for “change”, “20” for “100”, “81” for “127”; format: toxicity, organism-based; design: scale not given: the % may be the effect or the level left; settings: in vivo
[18] = tested on: Trypanosoma cruzi; test: Antitrypanosomal activity against Trypanosoma cruzi MHOM/Pe/2011/Arequipa DTU 5 trypamastigotes infected in Balb/c mouse assessed as reduction in Ig-G level in serum at 20 mg/kg, po once daily for 5 consecutive days starting from day 10 post infection measured on day 100 post infection by ELISA; format: functional, organism-based
Outline: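 Female BALB/c mice (8-10 weeks, 20-25 g), six per group, infected i.p. with 5 x 10^5 Arequipa bloodstream trypomastigotes. Compound was given orally once daily for 5 days from day 10 or day 75 pi, at 20 mg·kg-1 per day in 5 % DMSO/0.5 % HPMC. Anti-T. cruzi IgG in serum was measured by ELISA with Fe-SOD antigen, read as OD 490 nm.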

[19] = tested on: Mus musculus; test: Toxicity in Balb/c mouse assessed as death at 20 mg/kg, po once daily for 5 consecutive days starting from day 75 post infection; format: organism-based; settings: in vivo
Outline: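 Female BALB/c mice (8-10 weeks, 20-25 g), groups of six, infected i.p. with 5 x 10^5 Arequipa bloodstream trypomastigotes. Dosing was oral, 20 mg·kg-1 per day for 5 days, given as a 2 mg·mL-1 suspension in 5% DMSO/0.5% hydroxypropyl methylcellulose. Treatment started day 10 pi (acute phase) or day 75 pi (chronic phase). Deaths and body-mass loss were monitored during and after treatment.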

[20] = tested on: Mus musculus; test: as §4, with “Hepatotoxicity” for “Nephrotoxicity”, “increase” for “change”, “ratio of serum ALT to GPT” for “urea”, “level” for “level in serum”, “81” for “127”; format: toxicity, organism-based; settings: in vivo
[21] = tested on: Mus musculus; test: as §4, with “Hepatotoxicity” for “Nephrotoxicity”, “increase” for “change”, “ratio of serum ALT to GPT” for “urea”, “level” for “level in serum”, “10” for “75”, “16” for “127”; format: toxicity, organism-based; settings: in vivo

`COc1ccc(C(=O)CCN2CCN(c3ccc(Cl)cc3)CC2)cc1` was tested, and the Activity [1] was “Active”, the Activity [2] was 20% and the Activity [3] was 78%. For the same molecule, the Activity [4] was < 10% and the Activity [5] was < 10%.
In the case of `COc1ccc(C(=O)CCN2CCN(c3ccc(F)cc3)CC2)cc1`, the Activity [6] is reported as < 10%, the Activity [7] is reported as “<= 10%” and the Activity [8] is reported as “<= 10%”. For the same molecule, the Activity [9] was “<= 30%”.
With `O=C(Cn1ccnc1[N+](=O)[O-])NCc1ccccc1` [BENZNIDAZOLE] the Activity [10] was < 10%, the Activity [11] was 75% and the Activity [12] was 33%. The Activity [13] was < 10%, the Activity [14] was “<= 20%” and the Activity [15] was “inactive”. The Activity [16] was “<= 10%”, the Activity [17] was “<= 30%” and the Activity [18] was “Active”. The Activity [19] was “Non-Toxic”.
With `COc1ccc(C(=O)CCN2CCN(c3ccc([N+](=O)[O-])cc3)CC2)cc1` the Activity [20] was “<= 30%” and the Activity [21] was > 40%.

— ChEMBL document CHEMBL4118256, “Second Generation of Mannich Base-Type Derivatives with in Vivo Activity against Trypanosoma cruzi” (J Med Chem, 2018)
